According to ChEMBL document CHEMBL4014341, “Discovery of a Human Neuromedin U Receptor 1-Selective Hexapeptide Agonist with Enhanced Serum Stability” (J Med Chem, 2017):
Activity calls are given as the source filed them. The calls are words filed in the database; no cut-off is given here. Square brackets hold non-standard residues; d marks the D form. Peptide text beside a SMILES is read from it. * marks the point of attachment. Phe(4-NO2) = N[C@@H](Cc1ccc([N+](=O)[O-])cc1)C(=O)O; Phe(4-CF3) = N[C@@H](Cc1ccc(C(F)(F)F)cc1)C(=O)O; Bpa = N[C@@H](Cc1ccc(C(=O)c2ccccc2)cc1)C(=O)O; Bip = N[C@@H](Cc1ccc(-c2ccccc2)cc1)C(=O)O; Phe(4-Br) = N[C@@H](Cc1ccc(Br)cc1)C(=O)O; Phe(4-CN) = N#Cc1ccc(C[C@H](N)C(=O)O)cc1; Phe(4-Cl) = N[C@@H](Cc1ccc(Cl)cc1)C(=O)O; αMeW = C[C@](N)(Cc1c[nH]c2ccccc12)C(=O)O; Dip = N[C@H](C(=O)O)C(c1ccccc1)c1ccccc1; Phe(3-F) = N[C@@H](Cc1cccc(F)c1)C(=O)O; 1Nal = N[C@@H](Cc1cccc2ccccc12)C(=O)O; Phe(2-F) = N[C@@H](Cc1ccccc1F)C(=O)O; Bta = N[C@@H](Cc1csc2ccccc12)C(=O)O; Acetyl(2-thienyl) = O=C(Cc1cccs1)*

Legend:
Serum = test: Drug level in rat serum treated with (S)-2-((S)-2-((S)-1-((S)-2-((S)-2-((S)-3-(1H-indol-3-yl)-2-(2-(thiophen-2-yl)acetamido)propanamido)-3-(1H-indol-2-yl)propanamido)-5-guanidinopentanoyl)pyrrolidine-2-carboxamido)-5-guanidinopentanamido)succinamide at 1 mM after 120 mins by RP-HPLC analysis; assay type: ADME, cell-free; settings: 2 h, 1000 µM
Rattus norvegicus = species on record: Rattus norvegicus; test: Stability in rat serum at 1 mM at 120 mins by RP-HPLC/MS analysis
[1] = biological target: Neuromedin-U receptor 2 (Homo sapiens) (UniProt Q9GZQ4); test: Agonist activity at human NMUR2 expressed in CHO cells assessed as induction of Ca2+ flux at 10 nM after 18 hrs by Fluo-4 AM dye based FLIPR assay relative to NMU; assay type: functional, cell-based
Chain of Neuromedin-U receptor 2 (Homo sapiens) (Q9GZQ4 whole entry): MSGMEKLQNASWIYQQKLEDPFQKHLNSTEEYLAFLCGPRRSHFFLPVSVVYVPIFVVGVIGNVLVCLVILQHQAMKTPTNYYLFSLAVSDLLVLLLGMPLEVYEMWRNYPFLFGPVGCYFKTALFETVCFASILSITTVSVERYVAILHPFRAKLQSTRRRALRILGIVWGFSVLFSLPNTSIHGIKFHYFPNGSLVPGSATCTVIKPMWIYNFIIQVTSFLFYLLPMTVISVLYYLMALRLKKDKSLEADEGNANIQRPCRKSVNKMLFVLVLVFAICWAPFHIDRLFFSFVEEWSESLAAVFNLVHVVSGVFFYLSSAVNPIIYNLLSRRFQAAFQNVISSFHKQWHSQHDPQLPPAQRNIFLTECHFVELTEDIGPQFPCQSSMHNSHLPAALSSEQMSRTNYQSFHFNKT
Procedure, shortened: (§1)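 Human NMUR1 or NMUR2 stably expressed in CHO cells was assayed by Fluo-4 AM (4 μM, 40 min) FLIPR calcium flux, with cells seeded 18 h before. Peptides were tested at single concentrations of 0.1, 10 or 100 nM. Maximal response is expressed as % of hNMU at 1000 nM (=100%).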

[2] = biological target: T1, Neuromedin-U receptor 1 (Homo sapiens) (UniProt Q9HB89); test: Agonist activity at human NMUR1 expressed in CHO cells assessed as induction of Ca2+ flux at 0.1 to 10 nM after 18 hrs by Fluo-4 AM dye based FLIPR assay relative to NMU; assay type: functional, cell-based; procedure, shortened: as §1
T1 sequence (whole entry): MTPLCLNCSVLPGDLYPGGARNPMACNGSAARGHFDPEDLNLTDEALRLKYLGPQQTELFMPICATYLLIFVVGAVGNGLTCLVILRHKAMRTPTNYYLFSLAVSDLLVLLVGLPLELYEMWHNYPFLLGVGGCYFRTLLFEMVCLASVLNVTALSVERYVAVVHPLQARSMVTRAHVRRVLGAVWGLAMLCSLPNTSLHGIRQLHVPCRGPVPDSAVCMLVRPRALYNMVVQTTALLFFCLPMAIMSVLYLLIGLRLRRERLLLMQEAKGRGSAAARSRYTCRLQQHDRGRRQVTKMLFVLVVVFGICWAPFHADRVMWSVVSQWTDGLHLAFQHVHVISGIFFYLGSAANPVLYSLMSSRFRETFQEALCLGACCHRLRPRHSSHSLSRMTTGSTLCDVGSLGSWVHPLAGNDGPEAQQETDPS

[3] = biological target: Neuromedin-U receptor 2 (Homo sapiens) (UniProt Q9GZQ4); test: Agonist activity at human NMUR2 expressed in CHO cells assessed as induction of Ca2+ flux at 0.1 to 10 nM after 18 hrs by Fluo-4 AM dye based FLIPR assay relative to NMU; assay type: functional, cell-based; procedure, shortened: as §1
[4] = biological target: Neuromedin-U receptor 2 (Homo sapiens) (UniProt Q9GZQ4); test: Agonist activity at human NMUR2 expressed in CHO cells assessed as induction of Ca2+ flux at 0.1 uM after 18 hrs by Fluo-4 AM dye based FLIPR assay relative to NMU; assay type: functional, cell-based; procedure, shortened: as §1
Prothrombin = Prothrombin (Homo sapiens, UniProt P00734); test: Drug metabolism in human serum treated with (S)-2-((S)-1-((S)-2-((S)-2-((S)-3-(1H-indol-3-yl)-2-(2-(thiophen-2-yl)acetamido)propanamido)-3-(1H-indol-3-yl)-2-methylpropanamido)-5-guanidinopentanoyl)pyrrolidine-2-carboxamido)-5-guanidinopentanoic acid assessed as thrombin-mediated metabolite formation at 1 mM after 120 mins by RP-HPLC analysis; assay type: ADME; settings: 2 h, 1000 µM
[5] = biological target: T1, Neuromedin-U receptor 1 (Homo sapiens); test: Agonist activity at human NMUR1 expressed in CHO cells assessed as induction of Ca2+ flux at 0.1 nM after 18 hrs by Fluo-4 AM dye based FLIPR assay relative to NMU; assay type: functional, cell-based; procedure, shortened: as §1
Neuromedin-U receptor 1 = biological target: T2, Neuromedin-U receptor 1 (Mus musculus, UniProt O55040); test: Agonist activity at mouse NMUR1 expressed in HEK293 cells assessed as induction of calcium mobilization after 18 hrs by Fluo-4 AM dye based FLIPR assay; assay type: functional, cell-based
T2 sequence (O55040 whole entry): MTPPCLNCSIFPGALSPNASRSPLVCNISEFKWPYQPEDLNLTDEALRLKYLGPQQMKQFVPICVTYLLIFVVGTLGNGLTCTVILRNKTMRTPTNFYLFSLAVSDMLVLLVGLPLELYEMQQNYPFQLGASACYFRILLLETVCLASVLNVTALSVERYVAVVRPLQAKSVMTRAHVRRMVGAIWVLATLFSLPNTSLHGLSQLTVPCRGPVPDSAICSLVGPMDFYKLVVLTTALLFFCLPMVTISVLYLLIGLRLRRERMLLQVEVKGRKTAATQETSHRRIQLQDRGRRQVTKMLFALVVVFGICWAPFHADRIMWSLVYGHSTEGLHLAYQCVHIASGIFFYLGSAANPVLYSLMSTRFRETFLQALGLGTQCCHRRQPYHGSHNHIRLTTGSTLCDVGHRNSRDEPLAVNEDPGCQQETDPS

[6] = biological target: T1, Neuromedin-U receptor 1 (Homo sapiens); test: Agonist activity at human NMUR1 expressed in CHO cells assessed as induction of Ca2+ flux at 100 nM after 18 hrs by Fluo-4 AM dye based FLIPR assay relative to NMU; assay type: functional, cell-based; procedure, shortened: as §1
[7] = biological target: Neuromedin-U receptor 2 (Homo sapiens) (UniProt Q9GZQ4); test: Agonist activity at human NMUR2 expressed in CHO cells assessed as induction of Ca2+ flux at 100 nM after 18 hrs by Fluo-4 AM dye based FLIPR assay relative to NMU; assay type: functional, cell-based; procedure, shortened: as §1

## N=C(N)NCCC[C@H](NC(=O)[C@@H]1CCCN1C(=O)[C@H](CCCNC(=N)N)NC(=O)[C@H](Cc1c[nH]c2ccccc12)NC(=O)[C@H](Cc1c[nH]c2ccccc12)NC(=O)Cc1cccs1)C(=O)O ({Acetyl(2-thienyl)}-WWRPR-OH)
Serum
  Drug metabolism: Metabolite_Detected
Rattus norvegicus
  remaining at 2 h, 1000 µM: 52%

## N=C(N)NCCC[C@H](NC(=O)[C@@H]1CCCN1C(=O)[C@H](CCCNC(=N)N)NC(=O)[C@H](Cc1ccc([N+](=O)[O-])cc1)NC(=O)[C@H](Cc1c[nH]c2ccccc12)NC(=O)Cc1cccs1)C(=O)N[C@@H](CC(N)=O)C(N)=O ({Acetyl(2-thienyl)}-W[Phe(4-NO2)]RPRN-NH2)
[1]
  Activity: inactive

## N=C(N)NCCC[C@H](NC(=O)[C@@H]1CCCN1C(=O)[C@H](CCCNC(=N)N)NC(=O)[C@H](Cc1csc2ccccc12)NC(=O)[C@H](Cc1c[nH]c2ccccc12)NC(=O)Cc1cccs1)C(=O)N[C@@H](CC(N)=O)C(N)=O ({Acetyl(2-thienyl)}-W[Bta]RPRN-NH2)
[2]
  Activity: Active

## COc1ccc(C[C@H](NC(=O)[C@H](Cc2c[nH]c3ccccc23)NC(=O)Cc2cccs2)C(=O)N[C@@H](CCCNC(=N)N)C(=O)N2CCC[C@H]2C(=O)N[C@@H](CCCNC(=N)N)C(=O)N[C@@H](CC(N)=O)C(N)=O)cc1 ({Acetyl(2-thienyl)}-WY(Me)RPRN-NH2)
[1]
  Activity: inactive

## N=C(N)NCCC[C@H](NC(=O)[C@@H]1CCCN1C(=O)[C@H](CCCNC(=N)N)NC(=O)[C@H](Cc1cccc(F)c1)NC(=O)[C@H](Cc1c[nH]c2ccccc12)NC(=O)Cc1cccs1)C(=O)N[C@@H](CC(N)=O)C(N)=O ({Acetyl(2-thienyl)}-W[Phe(3-F)]RPRN-NH2)
[2]
  Activity: Active
[3]
  Activity: Active

## N=C(N)NCCC[C@H](NC(=O)[C@@H]1CCCN1C(=O)[C@H](CCCNC(=N)N)NC(=O)[C@H](Cc1ccccc1F)NC(=O)[C@H](Cc1c[nH]c2ccccc12)NC(=O)Cc1cccs1)C(=O)N[C@@H](CC(N)=O)C(N)=O ({Acetyl(2-thienyl)}-W[Phe(2-F)]RPRN-NH2)
[2]
  Activity: Active
[3]
  Activity: Active

## C[C@@](Cc1c[nH]c2ccccc12)(NC(=O)[C@H](Cc1c[nH]c2ccccc12)NC(=O)Cc1cccs1)C(=O)N[C@@H](CCCNC(=N)N)C(=O)N1CCC[C@H]1C(=O)N[C@@H](CCCNC(=N)N)C(=O)O ({Acetyl(2-thienyl)}-W[αMeW]RPR-OH)
[2]
  Activity: Active
[4]
  Activity: inactive
Prothrombin
  Drug metabolism: Metabolite_Detected
Rattus norvegicus
  remaining at 2 h, 1000 µM: 101%

## N=C(N)NCCC[C@H](NC(=O)[C@@H]1CCCN1C(=O)[C@H](CCCNC(=N)N)NC(=O)[C@H](Cc1ccc(Cl)cc1)NC(=O)[C@H](Cc1c[nH]c2ccccc12)NC(=O)Cc1cccs1)C(=O)N[C@@H](CC(N)=O)C(N)=O ({Acetyl(2-thienyl)}-W[Phe(4-Cl)]RPRN-NH2)
[1]
  Activity: Active

## N=C(N)NCCC[C@H](NC(=O)[C@@H]1CCCN1C(=O)[C@H](CCCNC(=N)N)NC(=O)[C@H](Cc1ccc(C(F)(F)F)cc1)NC(=O)[C@H](Cc1c[nH]c2ccccc12)NC(=O)Cc1cccs1)C(=O)N[C@@H](CC(N)=O)C(N)=O ({Acetyl(2-thienyl)}-W[Phe(4-CF3)]RPRN-NH2)
[1]
  Activity: inactive
[5]
  Activity: Active

## CC(C)C[C@H](NC(=O)[C@H](Cc1ccccc1)NC(=O)[C@H](Cc1ccc(O)cc1)NC(=O)CNC(=O)[C@H](CCCCN)NC(=O)[C@H](CO)NC(=O)[C@H](CCC(N)=O)NC(=O)CNC(=O)[C@@H](NC(=O)[C@H](CO)NC(=O)[C@@H]1CCCN1C(=O)[C@H](CO)NC(=O)[C@H](CCC(N)=O)NC(=O)[C@H](Cc1ccc(O)cc1)NC(=O)[C@H](CCC(=O)O)NC(=O)[C@H](C)NC(=O)[C@H](CCCCN)NC(=O)[C@@H](N)Cc1ccccc1)C(C)C)C(=O)N[C@@H](Cc1ccccc1)C(=O)N[C@@H](CCCNC(=N)N)C(=O)N1CCC[C@H]1C(=O)N[C@@H](CCCNC(=N)N)C(=O)N[C@@H](CC(N)=O)C(N)=O (H-FKAEYQSPSVGQSKGYFLFRPRN-NH2)
Neuromedin-U receptor 1
  EC50: 0.42 nM

## N=C(N)NCCC[C@H](NC(=O)[C@@H]1CCCN1C(=O)[C@H](CCCNC(=N)N)NC(=O)[C@H](Cc1cccc2ccccc12)NC(=O)[C@H](Cc1c[nH]c2ccccc12)NC(=O)Cc1cccs1)C(=O)N[C@@H](CC(N)=O)C(N)=O ({Acetyl(2-thienyl)}-W[1Nal]RPRN-NH2)
[1]
  Activity: inactive

## O=C(Cc1cccs1)N[C@@H](Cc1c[nH]c2ccccc12)C(=O)N[C@@H](Cc1c[nH]c2ccccc12)C(=O)O
Serum
  Drug metabolism: Metabolite_Detected

## N=C(N)NCCC[C@H](NC(=O)[C@@H]1CCCN1C(=O)[C@H](CCCNC(=N)N)NC(=O)[C@H](Cc1ccc(-c2ccccc2)cc1)NC(=O)[C@H](Cc1c[nH]c2ccccc12)NC(=O)Cc1cccs1)C(=O)N[C@@H](CC(N)=O)C(N)=O ({Acetyl(2-thienyl)}-W[Bip]RPRN-NH2)
[1]
  Activity: inactive
[5]
  Activity: Active

## N=C(N)NCCC[C@H](NC(=O)[C@@H]1CCCN1C(=O)[C@H](CCCNC(=N)N)NC(=O)[C@H](Cc1ccc(C(=O)c2ccccc2)cc1)NC(=O)[C@H](Cc1c[nH]c2ccccc12)NC(=O)Cc1cccs1)C(=O)N[C@@H](CC(N)=O)C(N)=O ({Acetyl(2-thienyl)}-W[Bpa]RPRN-NH2)
[1]
  Activity: inactive
[5]
  Activity: Active

## N=C(N)NCCC[C@H](NC(=O)[C@@H]1CCCN1C(=O)[C@H](CCCNC(=N)N)NC(=O)[C@H](Cc1ccc(Br)cc1)NC(=O)[C@H](Cc1c[nH]c2ccccc12)NC(=O)Cc1cccs1)C(=O)N[C@@H](CC(N)=O)C(N)=O ({Acetyl(2-thienyl)}-W[Phe(4-Br)]RPRN-NH2)
[1]
  Activity: inactive

## N=C(N)NCCC[C@H](NC(=O)[C@@H]1CCCN1C(=O)[C@H](CCCNC(=N)N)NC(=O)[C@@H](NC(=O)[C@H](Cc1c[nH]c2ccccc12)NC(=O)Cc1cccs1)C(c1ccccc1)c1ccccc1)C(=O)N[C@@H](CC(N)=O)C(N)=O ({Acetyl(2-thienyl)}-W[Dip]RPRN-NH2)
[6]
  Activity: inactive
[7]
  Activity: inactive

## N#Cc1ccc(C[C@H](NC(=O)[C@H](Cc2c[nH]c3ccccc23)NC(=O)Cc2cccs2)C(=O)N[C@@H](CCCNC(=N)N)C(=O)N2CCC[C@H]2C(=O)N[C@@H](CCCNC(=N)N)C(=O)N[C@@H](CC(N)=O)C(N)=O)cc1 ({Acetyl(2-thienyl)}-W[Phe(4-CN)]RPRN-NH2)
[1]
  Activity: inactive
